bIAP act = increases bovine intestinal alkaline phosphatase activity. purified bovine IAP, CDP-star luminescence, 30 min; hits give high values; fold of DMSO-control signal, blank-subtracted. activation factor at 20 µM. 0.17% of 200,000 active;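 active = activation factor of 2 or more at 20 µM, a signal rise over negative controls twice the positive control's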
hIAP activ = human IAP activation; P09923; purified human IAP, CDP-Star luminescence, 30 min; hits give high values; 1 = vehicle-only enzyme, 0 = enzyme-free background; activation factor at 10 µM; 0.16% of 330,000 active;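 active = activation factor of the enzyme at least 2-fold when tested at 20 µM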
Target sequence (P09923 whole entry, looked up): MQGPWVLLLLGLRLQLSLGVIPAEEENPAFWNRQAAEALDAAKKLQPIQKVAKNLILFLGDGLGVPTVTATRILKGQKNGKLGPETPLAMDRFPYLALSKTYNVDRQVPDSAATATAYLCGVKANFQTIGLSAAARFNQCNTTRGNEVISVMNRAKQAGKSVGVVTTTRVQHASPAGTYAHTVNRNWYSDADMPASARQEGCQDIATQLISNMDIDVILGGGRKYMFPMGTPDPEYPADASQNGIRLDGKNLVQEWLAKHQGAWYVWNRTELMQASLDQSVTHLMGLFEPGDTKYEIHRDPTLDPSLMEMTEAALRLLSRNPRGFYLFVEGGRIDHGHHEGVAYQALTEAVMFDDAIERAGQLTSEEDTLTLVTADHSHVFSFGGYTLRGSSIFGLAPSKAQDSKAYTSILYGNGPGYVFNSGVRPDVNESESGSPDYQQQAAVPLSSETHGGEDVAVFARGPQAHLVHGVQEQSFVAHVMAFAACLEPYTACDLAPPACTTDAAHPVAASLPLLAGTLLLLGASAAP
bIAP inh = intestinal alkaline phosphatase (bovine) inhibition | purified bovine IAP, CDP-star luminescence, 30 min | 190,000 tested, under 10 active | inhibition, % at 20 µM | AID 1019;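 active = over 50% inhibition of intestinal alkaline phosphatase at 20 µM in the single-dose screen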
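test system = bovine IAP enzyme | medium = DEA buffer 100 mM, pH 9.8, with MgCl2 1.0 mM, ZnCl2 0.02 mM | detection = luminescence | dosing = single compound dose of 20 µM, 2% DMSO final | incubation = 30 min reaction at room temperature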
mIAP block = blocks mouse intestinal alkaline phosphatase. purified mouse IAP, CDP-Star luminescence, 30 min. inhibition, % at 10 µM. 0.2% of 330,000 active;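 active = inhibition of at least 40% at 10 µM in the primary screen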;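 note: plate controls were DMSO with enzyme for no effect and no enzyme wells for full effect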
hIAP inh = blocks human intestinal alkaline phosphatase; 0.12% of 330,000 active; P09923; inhibition, % at 10 µM; purified IAP, CDP-Star luminescence, 30 min; AID 2544;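 active = inhibition reaching a set limit with compound at 10 µM in the primary screen, cut at about 35% in these data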;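 note: plate controls were DMSO wells with enzyme for no effect and no-enzyme buffer wells for full effect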
mIAP act = increases mouse intestinal alkaline phosphatase activity | muIAP, CDP-Star luminescence, 30 min; hits give high values; 1 = vehicle-only enzyme signal, 0 = enzyme-free wells | activation factor at 10 µM | AID 2805 | 0.24% of 330,000 active;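 active = activation factor of at least 2 at 20 µM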
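Assay system: mouse IAP enzyme; Reagent: CDP-Star chemiluminescent phosphatase substrate; Compound: DMSO-dissolved test compounds; Incubation: 30 min, room temperature; Technique: luminescence from enzymatic CDP-Star hydrolysis; Controls: DMSO-only wells and no-enzyme negative control.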
mIAP inh conf = mouse IAP inhibition confirmation; purified mouse IAP, CDP-Star luminescence, 30 min; AID 434971; shares compounds with mIAP block; 4.7% of 11,000 active; inhibition, % at 10 µM;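 active = inhibition of at least 40% at 10 µM in either of the two replicates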;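 note: plate controls were DMSO wells with enzyme for no effect and buffer wells lacking enzyme for full effect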
The depositor's hits bear a star; i = inactive; . = no result given; ! = a repeat was not active. The list is not random: actives were taken first. Their share in the collection is about 0.72%.

SMILES	bIAP act	hIAP activ	bIAP inh	mIAP block	hIAP inh	mIAP act	mIAP inh conf
O=C(CN1C(=O)/C(=C/c2ccccc2)SC1=S)NNC(=O)c1ccccc1O	1	1.6	-3	41*	-58	0.59	43*
C#CCOCCOCCOCCNc1nc(N2CCN(C(=O)CCCCCCCCCCNC(=O)[C@H](CCCCN)n3cc(CCO)nn3)CC2)nc(N2CCN(C(=O)CCCCCCCCCCNC(=O)[C@H](CCCN=C(N)N)n3cc(C[C@@H](C)CC)nn3)CC2)n1	.	0.88	.	-162	12	2.6*	-204
COc1ccc(/C=N/N2C(=O)CSC2=S)cc1	1.2	1	-16	47*	-3	0.53	60*
NS(=O)(=O)c1cccc(NC(=O)CSc2nnc(-c3ccncc3)n2C2CC2)c1	.	0.95	.	50*	5	0.5	58*
Cc1ccc(S(=O)(=O)NCC(=O)N/N=C/c2ccc(Cl)cc2Cl)cc1	1	0.97	3	-2	3	1	.
Cc1ccc(C(=O)Nc2nnc(CC(=O)N/N=C/c3ccc(O)c(O)c3)s2)cc1	.	0.84	.	58*	16	0.42	79*
COc1ccc(/C=N/Nc2ccccn2)cc1O	.	1	.	-10	-2	1.1	.
Cc1ccc2[nH]c(=O)c(C(c3nnnn3CC3CCCO3)N3CCCc4ccccc43)cc2c1 (centres undefined)	0.9	1	10	50*	-4	0.5	60*
CC(=O)Nc1ccc(S(=O)(=O)Nc2ccccn2)cc1	1	1.1	4	9	-9	0.91	.
Cc1n[nH]c(=O)c2c(NC(=O)COC(=O)Cc3c(F)cccc3Cl)oc(C)c12	.	1	.	-6	-3	1.1	.
NC1=NC(=O)/C(=C\c2ccc(-c3ccc(Cl)cc3)o2)S1	.	1.4	.	4	-37	0.96	.
C#CCOCCOCCOCCNc1nc(N2CCN(C(=O)CCCCCCCCCCNC(=O)[C@H]([C@@H](C)CC)n3cc(CCCCN=C(N)N)nn3)CC2)nc(N2CCN(C(=O)CCCCCCCCCCNC(=O)[C@H](CCCCN)n3cc(C)nn3)CC2)n1	.	1.1	.	-178	-8	2.8*	i
CCOC(=O)c1ccc(NC(=O)NCCc2ccccc2OC)cc1	1.1	1.2	-12	-182	-25	2.8*	-101
O=C(CNc1cccc2ccccc12)N/N=C/C=C/c1ccco1	0.9	0.9	14	61*	10	0.39	59*
C/C=N/NC(=O)c1cc(Br)ccc1O	1.2	1.2	-18	0	-23	1	.
CC(NC(=S)NCc1ccc(F)cc1)C12CC3CC(CC(C3)C1)C2 (centres undefined)	0.9	1.3	8	-308	-26	4.1*	-319
COC(=O)c1ccccc1NC(=O)NCCc1ccccc1OC	1	1	-3	1	-2	0.99	.
C[C@@H]1CN([C@H](C)CO)C(=O)c2cc(NC(=O)Nc3cccc4ccccc34)ccc2O[C@H]1CN(C)Cc1ccc(C(F)(F)F)cc1	.	1.1	.	-231	-10	3.3*	-120
CN(C)C1=NC(=O)/C(=C/c2ccc(-c3ccc(S(N)(=O)=O)cc3)o2)S1	.	0.91	.	50*	9	0.5	50*
COc1ccccc1OCC(=O)Nc1cccc(-c2nc3ccccc3o2)c1	0.9	1.1	8	2	-14	0.98	.
O=C(N/N=C/c1ccc([N+](=O)[O-])o1)c1ccc(NS(=O)(=O)c2cccs2)cc1	.	1.1	.	50*	-8	0.5	59*
C[C@H](CO)N1C[C@H](C)[C@@H](CN(C)C(=O)Nc2ccccc2)Oc2ccc(NC(=O)Nc3ccc4c(c3)OCO4)cc2C1=O	.	1	.	-202	-1	3*	-117
CNC(=O)COc1ccccc1C(=O)Nc1ccc2c(c1)oc1ccccc12	1	0.96	-1	-4	4	1	.
Cc1ccc(NC(=S)NCc2ccccc2)cc1S(=O)(=O)N1CCCCC1	1.4	1.6	-38	-481	-58	5.8*	-187
CCOC(=O)c1ccc(NC(=O)NCc2ccccc2)cc1	0.9	1	9	-38	-3	1.4	.
SMILES	bIAP act	hIAP activ	bIAP inh	mIAP block	hIAP inh	mIAP act	mIAP inh conf
Cc1c(Cl)cccc1N1C(=O)CC(NNC(=O)c2cccs2)C1=O (centres undefined)	0.9	0.87	10	0	13	1	.
c1coc(CNc2nc(-c3cccs3)cs2)c1	1	1	2	45*	0	0.55	49*
COc1ccc(CNC(=O)C(C)NCc2ccc(S(N)(=O)=O)cc2)cc1 (centres undefined)	.	0.87	.	3	13	0.97	.
CSc1cccc(NC(=O)C2CCN(S(=O)(=O)c3ccc(F)cc3)CC2)c1	1.2	1.4	-17	-205	-40	3*	-98
CCOc1ccc(C(=O)NC(C(=O)NCCc2ccc(S(N)(=O)=O)cc2)C(C)C)cc1 (centres undefined)	.	1.1	.	-2	-6	1	.
Cc1ccc2c(c1)N(CC(=O)N1CCCCCC1)C(=O)CO2	0.9	0.97	7	8	3	0.92	.
S=c1[nH]nc(-c2ccco2)n1/N=C/C=C/c1ccco1	0.9	0.9	7	69*	10	0.31	70*
O=C1c2cccc(O)c2C(=O)c2c(O)cc(CO)cc21	.	0.83	.	45*	17	0.55	52*
O=C(CCCN1C(=O)/C(=C\c2ccco2)SC1=S)Nc1ccc(O)cc1C(=O)O	.	0.79	.	68*	21	0.32	75*
C#CCOCCOCCOCCNc1nc(N2CCN(C(=O)CCCCCCCCCCNC(=O)Cn3cc(CCCCCN)nn3)CC2)nc(N2CCN(C(=O)CCCCCCCCCCNC(=O)Cn3cc(C[C@@H](C)O)nn3)CC2)n1	.	1.3	.	-113	-28	2.1*	-122
O=C(COC(=O)c1cc(Br)ccc1Cl)NC(=O)NCc1ccccc1	1	0.97	1	9	3	0.91	.
CN(C)CCCNC(=O)C[C@H]1C[C@H](C(=O)N2CCOCC2)[C@@]2(C)c3[nH]c4cc(CCC(=O)N(C)C)ccc4c3CCN2C1=O	.	.	.	-11	.	1.1	.
N#CC1=C(N)n2c(s/c(=C\c3ccco3)c2=O)=C(C#N)C1c1ccco1 (centres undefined)	0.9	0.87	6	68*	13	0.32	88*
CC1=C(C)C(=O)C(N2CCOCC2)=CC1=O	0.9	.	14	.	.	.	.
COc1ccc(O)c(N)c1	1.1	0.73	-11	41*	26	0.59	48*
Cn1cnnc1SCC(=O)Nc1ncc([N+](=O)[O-])s1	.	1.2	.	41*	-24	0.59	51*
O=C(c1ccccc1)N1CCN(C(=O)c2ccc3c(c2)OCCO3)CC1	1	1.3	4	-26	-28	1.3	.
Cc1ccc(Cl)cc1-n1c(SCC(=O)NCCC2=CCCCC2)nc2n[nH]c(C)c2c1=N	.	1.7	.	2	-66	0.98	.
COc1ccc(NC(=O)N/C=C/c2ccc(Cl)cc2)cc1	1	1.1	-3	-9	-12	1.1	.
CCOC(=O)C(C)Sc1nc2c(c(=O)[nH]c(=O)n2C)n1C/C=C(/C)Cl (centres undefined)	1.1	0.87	-10	68*	13	0.32	71*

Assay outcomes as filed in PubChem.
